In test [1] the test system is HL-60. Put plainly: Antiproliferative activity against human HL60 cells assessed as growth inhibition incubated up to 4 days by MTS assay. The format is functional, cell-based. Conditions: HL-60, 96 h. The essentials:
(§1)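 Five human tumour cell lines were assayed by MTS. IC50 is the compound concentration that cuts optical density of treated cells by 50% relative to untreated cells. Mean of three independent determinations.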
On the technique in general: Formazan colour is commonly taken as a measure of viable cells.

Test [2] relates to SMMC-7721. Put plainly: Antiproliferative activity against human SMMC7721 cells assessed as growth inhibition incubated up to 4 days by MTS assay. The format is functional, cell-based. As to conditions: SMMC-7721, 96 h. The method in brief:
as §1

Test [3] deals with MCF7. Put plainly: Antiproliferative activity against human MCF7 cells assessed as growth inhibition incubated up to 4 days by MTS assay. Conditions: MCF7, 96 h. The format is functional, cell-based. The essentials: as §1
For test [4], the system named is A549. The test can be described thus: Antiproliferative activity against human A549 cells assessed as growth inhibition incubated up to 4 days by MTS assay. Conditions: A549, 96 h. The format is functional, cell-based. The method in brief: as §1
For test [5], the system named is SW480. Put plainly: Antiproliferative activity against human SW480 cells assessed as growth inhibition incubated up to 4 days by MTS assay. The format is functional, cell-based. As to conditions: SW480, 96 h. The method in brief: as §1
For test [6], the system named is SW480. The test can be described thus: Potency index, ratio of cisplatin IC50 to compound IC50 for antiproliferative activity against human SW480 cells assessed as growth inhibition. The format is functional.
For test [7], the system named is MCF7. Put plainly: Potency index, ratio of cisplatin IC50 to compound IC50 for antiproliferative activity against human MCF7 cells assessed as growth inhibition. The format is functional.

This note sets out measurements from ChEMBL document CHEMBL4610035, “Synthesis and biological evaluation of novel 3-benzylcoumarin-imidazolium salts” (Bioorg Med Chem Lett, 2020).

Some results are limits rather than exact numbers.

As usually defined, the IC50 is the concentration that gives 50% inhibition. Consider `O=C(C[n+]1ccn(C(c2ccccc2)c2cc3ccccc3oc2=O)c1)c1ccc(C(F)(F)F)cc1` (stereo not given), for which the IC50 in test [1], in test [2], in test [3], in test [4] and in test [5] was above 20 µM in each case.

Consider `COc1ccc(C(=O)C[n+]2cn(C(c3ccccc3)c3cc4ccccc4oc3=O)c3ccccc32)cc1` (stereo not given), for which the IC50 is 7.13 µM in test [1]; 8.84 µM in test [2]; 1.74 µM in test [3]; above 20 µM in test [4]; 4.82 µM in test [5].

`O=c1oc2ccccc2cc1C(c1ccccc1)n1cnc2ccccc21` (stereo not given): the IC50 in test [1], in test [2], in test [3], in test [4] and in test [5] was above 20 µM each time.

For the compound `COc1ccc(C(=O)C[n+]2c(C)n(C(c3ccccc3)c3cc4ccccc4oc3=O)c3ccccc32)cc1` (stereo not given), the IC50 in test [1] is 3.69 µM; in test [2] it was 6.92 µM; in test [3] it was 1.21 µM; in test [4] it was 8.56 µM; in test [5] it was 3.43 µM.

With `Cc1cc2c(cc1C)[n+](CC(=O)c1ccc(C(F)(F)F)cc1)cn2C(c1ccccc1)c1cc2ccccc2oc1=O` (stereo not given), the IC50 in test [1] is 8.81 µM; in test [2], 9.5 µM; in test [3] it was 6.61 µM; in test [4], 11.7 µM; in test [5], 8.19 µM.

Take `Cc1n(C(c2ccccc2)c2cc3ccccc3oc2=O)c2ccccc2[n+]1CC(=O)c1ccc(C(F)(F)F)cc1` (stereo not given): the IC50 in test [1] is 7.72 µM; in test [2], above 20 µM; in test [3], 8.15 µM; in test [4], above 20 µM; in test [5] it was 9.13 µM.

For `O=C(C[n+]1cn(C(c2ccccc2)c2cc3ccccc3oc2=O)c2ccccc21)c1ccc(C(F)(F)F)cc1` (stereo not given), the IC50 in test [1] is 4.49 µM; in test [2], 6.15 µM; in test [3], 1.29 µM; in test [4], 7.07 µM; in test [5], 1.55 µM.

As to `O=C(C[n+]1cn(C(c2ccccc2)c2cc3ccccc3oc2=O)c2ccccc21)c1ccc2ccccc2c1` (stereo not given), the IC50 in test [1] is 4.13 µM; in test [2], 5.72 µM; in test [3], 1.28 µM; in test [4], 9.11 µM; in test [5] it was 1.48 µM.

`Cc1nc2ccccc2n1C(c1ccccc1)c1cc2ccccc2oc1=O` (stereo not given): the IC50 in test [1], in test [2], in test [3], in test [4] and in test [5] was above 20 µM each time.

Turning to `O=C(C[n+]1cn(C(c2ccccc2)c2cc3ccccc3oc2=O)c2ccccc21)c1ccccc1` (stereo not given), the IC50 was 18.6 µM in test [1]; above 20 µM in test [2]; 5.1 µM in test [3]; above 20 µM in test [4]; 6.36 µM in test [5].

For `Cc1n(C(c2ccccc2)c2cc3ccccc3oc2=O)c2ccccc2[n+]1CC(=O)c1ccc2ccccc2c1` (stereo not given), the IC50 in test [1] came to 8.34 µM; in test [2], 11.4 µM; in test [3] it was 2.81 µM; in test [4] it was 15.8 µM; in test [5], 6.02 µM.

For `O=C(C[n+]1ccn(C(c2ccccc2)c2cc3ccccc3oc2=O)c1)c1ccc(-c2ccccc2)cc1` (stereo not given), the IC50 in test [1] was 5.28 µM; in test [2], above 20 µM; in test [3], 12.7 µM; in test [4] it was above 20 µM; in test [5], above 20 µM.

On to `Cc1cc2c(cc1C)[n+](CC(=O)c1ccccc1)cn2C(c1ccccc1)c1cc2ccccc2oc1=O` (stereo not given), for which the IC50 came to 4.81 µM in test [1]; 7.17 µM in test [2]; 4.17 µM in test [3]; 12.4 µM in test [4]; 1.24 µM in test [5].

As for `O=C(C[n+]1ccn(C(c2ccccc2)c2cc3ccccc3oc2=O)c1)c1ccc2ccccc2c1` (stereo not given), the IC50 was 4.38 µM in test [1]; above 20 µM in test [2]; 7.27 µM in test [3]; above 20 µM in test [4]; 8.03 µM in test [5].

In the case of `Cc1n(C(c2ccccc2)c2cc3ccccc3oc2=O)c2ccccc2[n+]1CC(=O)c1ccccc1` (stereo not given), the IC50 in test [1], in test [2], in test [3], in test [4] and in test [5] was above 20 µM throughout.

On to `O=C(C[n+]1cn(C(c2ccccc2)c2cc3ccccc3oc2=O)c2ccccc21)c1ccc(-c2ccccc2)cc1.[Br-]` (stereo not given), for which the IC50 came to 2.91 µM in test [1]; 4.7 µM in test [2]; 0.96 µM in test [3]; 7.47 µM in test [4]; 1.63 µM in test [5]. In addition, the “Ratio IC50” value in test [6] stood at 4.9; in test [7], 10.2.

`O=C(C[n+]1ccn(C(c2ccccc2)c2cc3ccccc3oc2=O)c1)c1ccccc1` (stereo not given): the IC50 in test [1], in test [2], in test [3], in test [4] and in test [5] was above 20 µM in each case.

For the compound `Cc1n(C(c2ccccc2)c2cc3ccccc3oc2=O)c2ccccc2[n+]1CC(=O)c1ccc(Br)cc1` (stereo not given), the IC50 in test [1], in test [2], in test [3], in test [4] and in test [5] was above 20 µM in each case.

`Cc1n(C(c2ccccc2)c2cc3ccccc3oc2=O)c2ccccc2[n+]1CC(=O)c1ccc(-c2ccccc2)cc1` (stereo not given): the IC50 in test [1] amounted to 2.77 µM; in test [2] it was 5.05 µM; in test [3], 2.86 µM; in test [4] it was 5.1 µM; in test [5], 2.88 µM.

With `O=C(C[n+]1cn(C(c2ccccc2)c2cc3ccccc3oc2=O)c2ccccc21)c1ccc(Br)cc1` (stereo not given), the IC50 turned out to be 5.95 µM in test [1]; 8.2 µM in test [2]; 1.24 µM in test [3]; 11.9 µM in test [4]; 1.65 µM in test [5].

On to `O=c1oc2ccccc2cc1C(c1ccccc1)n1ccnc1` (stereo not given), for which the IC50 in test [1], in test [2], in test [3], in test [4] and in test [5] was above 20 µM in each case.

In the case of `Cc1cc2ncn(C(c3ccccc3)c3cc4ccccc4oc3=O)c2cc1C` (stereo not given), the IC50 in test [1], in test [2], in test [3], in test [4] and in test [5] was above 20 µM throughout.

Consider `Cc1cc2c(cc1C)[n+](CC(=O)c1ccc(Br)cc1)cn2C(c1ccccc1)c1cc2ccccc2oc1=O.[Br-]` (stereo not given), for which the IC50 is 2.45 µM in test [1]; 4.19 µM in test [2]; 2.29 µM in test [3]; 4.89 µM in test [4]; 0.2 µM in test [5]. Besides, the “Ratio IC50” value in test [6] was determined as 40.

Take `COc1ccc(C(=O)C[n+]2cn(C(c3ccccc3)c3cc4ccccc4oc3=O)c3cc(C)c(C)cc32)cc1.[Br-]` (stereo not given): the IC50 in test [1] came out at 1.55 µM; in test [2] it was 4.72 µM; in test [3], 1.58 µM; in test [4], 5.65 µM; in test [5], 0.36 µM. Besides, the “Ratio IC50” value in test [6] turned out to be 22.2; in test [7], 6.2.

In the case of `Cc1cc2c(cc1C)[n+](CC(=O)c1ccc(-c3ccccc3)cc1)cn2C(c1ccccc1)c1cc2ccccc2oc1=O` (stereo not given), the IC50 amounted to 2.07 µM in test [1]; 1.91 µM in test [2]; 1.66 µM in test [3]; 2.14 µM in test [4]; 8.03 µM in test [5].

Consider `COc1ccc(C(=O)C[n+]2ccn(C(c3ccccc3)c3cc4ccccc4oc3=O)c2)cc1` (stereo not given), for which the IC50 in test [1], in test [2], in test [3], in test [4] and in test [5] was above 20 µM each time.

Regarding `O=C(C[n+]1ccn(C(c2ccccc2)c2cc3ccccc3oc2=O)c1)c1ccc(Br)cc1` (stereo not given), the IC50 in test [1], in test [2], in test [3], in test [4] and in test [5] was above 20 µM throughout.
